Measurements as given in ChEMBL document CHEMBL4689842, “EUbOPEN Chemogenomics Library wave 1” (2021).

Test system: U2OS
Assay: Multiplex assay against U2OS
Assay type: toxicity, cell-based
Settings: human
Method in brief: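 Cells were classed with CellPathfinder machine-learning gating, first as Hoechst high-intensity objects or normal cells, then (normal cells) as healthy, pyknosed or fragmented nuclei, and finally (pyknosed cells) as mitotic or apoptotic. Staining of live cells at seeding used Hoechst33342, BioTracker Green Microtubule Cytoskeleton Dye, MitoTracker Red and Annexin V Alexa Fluor 680, with imaging on a CQ1 microscope at 37°C and 5% CO2 after compound addition. Tubulin, mitochondrial-mass and membrane-permeability phenotypes are per cents of healthy-nucleus cells.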

[1] = 12 h, 1 µM, compound concentration 1 uM, replicate 1
[2] = 12 h, 1 µM, compound concentration 1 uM, replicate 2
[3] = 12 h, 10 µM, compound concentration 10 uM, replicate 1
[4] = 12 h, 10 µM, compound concentration 10 uM, replicate 2
[5] = 24 h, 1 µM, compound concentration 1 uM, replicate 1
[6] = 24 h, 1 µM, compound concentration 1 uM, replicate 2
[7] = 24 h, 10 µM, compound concentration 10 uM, replicate 1
[8] = 24 h, 10 µM, compound concentration 10 uM, replicate 2
[9] = 48 h, 1 µM, compound concentration 1 uM, replicate 1
[10] = 48 h, 1 µM, compound concentration 1 uM, replicate 2
[11] = 48 h, 10 µM, compound concentration 10 uM, replicate 1
[12] = 48 h, 10 µM, compound concentration 10 uM, replicate 2

CCn1c(=O)c(-c2ccc(-c3cncs3)cc2Cl)cc2cnc(Nc3ccc(N4CCN(C)CC4)cc3)nc21
Population Apoptotic (%) [1]: 57%
Population Fragmented Nuclei (%) [1]: 11%
Population Healthy Nuclei (%) [1]: 77%
Population Hoechst High Intensity Objects (%) [1]: 7%
Population Membrane Permeable-Phenotype (%) [1]: 11%
Population Mitochondria Different-Phenotype (%) [1]: 11%
Population Mitotic Cells (%) [1]: 42%
Population Normal (%) [1]: 92%
Population Pyknosed Nuclei (%) [1]: 11%
Population Tubulin-Different-Phenotype (%) [1]: 7%
Total Cell Count [1]: 162
Population Apoptotic (%) [2]: 75%
Population Fragmented Nuclei (%) [2]: 9%
Population Healthy Nuclei (%) [2]: 78%
Population Membrane Permeable-Phenotype (%) [2]: 3%
Population Mitochondria Different-Phenotype (%) [2]: 17%
Population Mitotic Cells (%) [2]: 25%
Population Tubulin-Different-Phenotype (%) [2]: 19%
Total Cell Count [2]: 76
Population Apoptotic (%) [3]: 84%
Population Fragmented Nuclei (%) [3]: 40%
Population Healthy Nuclei (%) [3]: 5%
Population Hoechst High Intensity Objects (%) [3]: 77%
Population Membrane Permeable-Phenotype (%) [3]: 38%
Population Mitochondria Different-Phenotype (%) [3]: 53%
Population Mitotic Cells (%) [3]: 15%
Population Normal (%) [3]: 22%
Population Pyknosed Nuclei (%) [3]: 54%
Population Tubulin-Different-Phenotype (%) [3]: 84%
Total Cell Count [3]: 177
Population Apoptotic (%) [4]: 11%
Population Fragmented Nuclei (%) [4]: 8%
Population Healthy Nuclei (%) [4]: 79%
Population Hoechst High Intensity Objects (%) [4]: 4%
Population Membrane Permeable-Phenotype (%) [4]: 5%
Population Mitochondria Different-Phenotype (%) [4]: 29%
Population Mitotic Cells (%) [4]: 88%
Population Normal (%) [4]: 96%
Population Pyknosed Nuclei (%) [4]: 12%
Population Tubulin-Different-Phenotype (%) [4]: 15%
Total Cell Count [4]: 77
Population Apoptotic (%) [5]: 38%
Population Fragmented Nuclei (%) [5]: 10%
Population Healthy Nuclei (%) [5]: 78%
Population Hoechst High Intensity Objects (%) [5]: 4%
Population Membrane Permeable-Phenotype (%) [5]: 6%
Population Mitochondria Different-Phenotype (%) [5]: 6%
Population Mitotic Cells (%) [5]: 61%
Population Normal (%) [5]: 95%
Population Pyknosed Nuclei (%) [5]: 10%
Population Tubulin-Different-Phenotype (%) [5]: 7%
Total Cell Count [5]: 161
Population Apoptotic (%) [6]: 46%
Population Fragmented Nuclei (%) [6]: 15%
Population Healthy Nuclei (%) [6]: 68%
Population Membrane Permeable-Phenotype (%) [6]: 1%
Population Mitochondria Different-Phenotype (%) [6]: 5%
Population Mitotic Cells (%) [6]: 53%
Population Pyknosed Nuclei (%) [6]: 16%
Population Tubulin-Different-Phenotype (%) [6]: 20%
Total Cell Count [6]: 74
Population Apoptotic (%) [7]: 97%
Population Fragmented Nuclei (%) [7]: 30%
Population Healthy Nuclei (%) [7]: 0%
Population Hoechst High Intensity Objects (%) [7]: 78%
Population Membrane Permeable-Phenotype (%) [7]: 100%
Population Mitochondria Different-Phenotype (%) [7]: 100%
Population Mitotic Cells (%) [7]: 2%
Population Normal (%) [7]: 21%
Population Pyknosed Nuclei (%) [7]: 69%
Population Tubulin-Different-Phenotype (%) [7]: 100%
Total Cell Count [7]: 212
Population Apoptotic (%) [8]: 27%
Population Fragmented Nuclei (%) [8]: 14%
Population Healthy Nuclei (%) [8]: 71%
Population Hoechst High Intensity Objects (%) [8]: 3%
Population Membrane Permeable-Phenotype (%) [8]: 7%
Population Mitochondria Different-Phenotype (%) [8]: 23%
Population Mitotic Cells (%) [8]: 72%
Population Normal (%) [8]: 96%
Population Pyknosed Nuclei (%) [8]: 14%
Population Tubulin-Different-Phenotype (%) [8]: 8%
Total Cell Count [8]: 83
Population Apoptotic (%) [9]: 60%
Population Fragmented Nuclei (%) [9]: 6%
Population Healthy Nuclei (%) [9]: 85%
Population Hoechst High Intensity Objects (%) [9]: 3%
Population Membrane Permeable-Phenotype (%) [9]: 3%
Population Mitochondria Different-Phenotype (%) [9]: 9%
Population Mitotic Cells (%) [9]: 40%
Population Normal (%) [9]: 96%
Population Pyknosed Nuclei (%) [9]: 8%
Population Tubulin-Different-Phenotype (%) [9]: 9%
Total Cell Count [9]: 186
Population Apoptotic (%) [10]: 50%
Population Fragmented Nuclei (%) [10]: 8%
Population Healthy Nuclei (%) [10]: 79%
Population Hoechst High Intensity Objects (%) [10]: 8%
Population Membrane Permeable-Phenotype (%) [10]: 7%
Population Mitochondria Different-Phenotype (%) [10]: 20%
Population Mitotic Cells (%) [10]: 50%
Population Normal (%) [10]: 92%
Population Pyknosed Nuclei (%) [10]: 12%
Population Tubulin-Different-Phenotype (%) [10]: 23%
Total Cell Count [10]: 105
Population Apoptotic (%) [11]: 93%
Population Fragmented Nuclei (%) [11]: 31%
Population Healthy Nuclei (%) [11]: 0%
Population Hoechst High Intensity Objects (%) [11]: 80%
Population Membrane Permeable-Phenotype (%) [11]: 25%
Population Mitochondria Different-Phenotype (%) [11]: 25%
Population Mitotic Cells (%) [11]: 6%
Population Normal (%) [11]: 19%
Population Pyknosed Nuclei (%) [11]: 67%
Population Tubulin-Different-Phenotype (%) [11]: 50%
Total Cell Count [11]: 321
Population Apoptotic (%) [12]: 57%
Population Fragmented Nuclei (%) [12]: 16%
Population Healthy Nuclei (%) [12]: 70%
Population Hoechst High Intensity Objects (%) [12]: 3%
Population Membrane Permeable-Phenotype (%) [12]: 16%
Population Mitochondria Different-Phenotype (%) [12]: 24%
Population Mitotic Cells (%) [12]: 42%
Population Normal (%) [12]: 96%
Population Pyknosed Nuclei (%) [12]: 13%
Population Tubulin-Different-Phenotype (%) [12]: 18%
Total Cell Count [12]: 125
